The source made the active and inactive calls. The rule behind the calls is not given here.
Tests used:
Human betaherpesvirus 5 [1] = test: Antiviral activity against HCMV Towne infected in HFF by plaque reduction assay; type: functional, organism-based; details: Human betaherpesvirus 5, Towne
In short: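 HCMV work used human foreskin fibroblasts as primary cultures, propagated in MEM with 10% FBS and L-glutamine, with or without antibiotics.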

Murid betaherpesvirus 1 [2] = test: Antiviral activity against MCMV infected in BALB/c mouse assessed as decrease in virus-induced mortality at 5.6 mg/kg, po qd for 5 days administered 24 hrs after viral infection (reference value: 67%); type: functional; set-up: scale not given: the % may be the effect or the level left
In short: (§1)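 Female BALB/c mice (3 weeks, 15/group) were inoculated ip with MCMV Smith at about LD90. Oral dosing of 0.2 mL in 0.4% CMC ran once daily for 5 days, starting 24 or 48 h post-inoculation. Mice were observed daily for 21 days. Mortality was compared with CMC placebo by Fisher's exact test.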

Human betaherpesvirus 5 [3] = test: Antiviral activity against HCMV Toledo infected in human thymus/liver tissue xenografted in SCID mouse assessed as mean log10 genome equivalents/animal at 6.25 mg/kg, po qd for 21 days by RT-PCR analysis (reference value: 3.82 +/- 1.24); type: functional, strain Toledo
Mus musculus [4] = test: Toxicity in BALB/c mouse assessed as ruffled coat appearance at 16.7 mg/kg, po qd for 5 days relative to control; type: organism-based; set-up: dose 16.7 mg/kg, route oral; details: in vivo, 120 h
In short: (§2)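 Uninfected female BALB/c mice, 3 weeks old, in groups of 5. Compound suspended in 0.4% carboxymethylcellulose and given orally in 0.2 mL once daily for 5 days at 50, 16.7 or 5.6 mg/kg. Mean group body weight tracked over days 1–5 plus day 6 recovery. Clinical signs (ruffled coat, behaviour) were observed. Comparison was with vehicle-treated or untreated mice.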

Human alphaherpesvirus 3 = test: Antiviral activity against VZV infected in HFF assessed as reduction in virus induced cytopathic effect; type: functional, organism-based
Human betaherpesvirus 5 [5] = test: Antiviral activity against HCMV Toledo infected in human thymus/liver tissue xenografted in SCID mouse assessed as mean log10 genome equivalents/animal at 6.25 mg/kg, po qd for 28 days by RT-PCR analysis (reference value: 3.73 +/- 0.784); type: functional, strain Toledo
Mus musculus [6] = test: Toxicity in BALB/c mouse assessed as ruffled coat appearance at 50 mg/kg, po qd for 5 days relative to control; type: organism-based; set-up: dose 50 mg/kg, route oral; details: in vivo, 120 h; in short: as §2
Human betaherpesvirus 5 [7] = test: Antiviral activity against HCMV Toledo infected in human thymus/liver tissue xenografted in SCID mouse assessed as mean log10 genome equivalents/animal at 6.25 mg/kg, po qd for 28 days measured on day 35 by RT-PCR analysis (reference value: 3.28 +/- 1.422); type: functional, strain Toledo
Vaccinia virus = test: Antiviral activity against Vaccinia virus infected in HFF assessed as reduction in virus induced cytopathic effect at 100 uM; type: functional, organism-based; details: Orthopoxvirus vaccinia
Human betaherpesvirus 5 [8] = test: Antiviral activity against HCMV Toledo infected in human thymus/liver tissue xenografted in SCID mouse assessed as decrease in viral infection at 12.5 mg/kg, po qd for 14 days by RT-PCR analysis (reference value: 92%); type: functional, strain Toledo; set-up: scale not given: the % may be the effect or the level left
Murid betaherpesvirus 1 [9] = test: Antiviral activity against MCMV infected in BALB/c mouse assessed as decrease in virus-induced mortality at 16.7 mg/kg, po qd for 5 days administered 48 hrs after viral infection (reference value: 100%); type: functional; set-up: scale not given: the % may be the effect or the level left; in short: as §1
Human betaherpesvirus 5 [10] = test: Antiviral activity against HCMV Toledo infected in human thymus/liver tissue xenografted in SCID mouse assessed as mean log10 genome equivalents/animal at 12.5 mg/kg, po qd for 21 days by RT-PCR analysis (reference value: 3.82 +/- 1.24); type: functional, strain Toledo
Murid betaherpesvirus 1 [11] = test: Antiviral activity against MCMV infected in BALB/c mouse assessed as decrease in virus-induced mortality at 50 mg/kg, po qd for 5 days administered 24 hrs after viral infection (reference value: 67%); type: functional; set-up: scale not given: the % may be the effect or the level left; in short: as §1
Murid betaherpesvirus 1 [12] = test: Antiviral activity against MCMV infected in BALB/c mouse assessed as decrease in virus-induced mortality at 50 mg/kg, po qd for 5 days administered 48 hrs after viral infection (reference value: 100%); type: functional; set-up: scale not given: the % may be the effect or the level left; in short: as §1
Human betaherpesvirus 5 [13] = test: Antiviral activity against HCMV Toledo infected in human thymus/liver tissue xenografted in SCID mouse assessed as decrease in viral infection at 12.5 mg/kg, po qd for 21 days by RT-PCR analysis (reference value: 92%); type: functional, strain Toledo; set-up: scale not given: the % may be the effect or the level left
Human betaherpesvirus 5 [14] = test: Antiviral activity against HCMV Toledo infected in human thymus/liver tissue xenografted in SCID mouse assessed as mean log10 genome equivalents/animal at 12.5 mg/kg, po qd for 14 days by RT-PCR analysis (reference value: 3.50 +/- 0.878); type: functional, strain Toledo
Mus musculus [15] = test: Toxicity in BALB/c mouse assessed as body weight loss at 16.7 mg/kg, po qd for 5 days relative to control; type: organism-based; set-up: dose 16.7 mg/kg, route oral; details: in vivo, 120 h; in short: as §2
Human betaherpesvirus 5 [16] = test: Antiviral activity against HCMV Toledo infected in human thymus/liver tissue xenografted in SCID mouse assessed as decrease in viral infection at 12.5 mg/kg, po qd for 28 days measured on day 35 by RT-PCR analysis (reference value: 67%); type: functional, strain Toledo; set-up: scale not given: the % may be the effect or the level left
Human betaherpesvirus 5 [17] = test: Antiviral activity against HCMV Toledo infected in human thymus/liver tissue xenografted in SCID mouse assessed as decrease in viral infection at 6.25 mg/kg, po qd for 14 days by RT-PCR analysis (reference value: 92%); type: functional, strain Toledo; set-up: scale not given: the % may be the effect or the level left
Human gammaherpesvirus 4 = test: Antiviral activity against Epstein-Barr virus infected in Akata cells by DNA hybridization assay; type: functional, organism-based; details: human gammaherpesvirus 4, Akata
Murid betaherpesvirus 1 [18] = test: Antiviral activity against MCMV infected in BALB/c mouse assessed as decrease in virus-induced mortality at 5.6 mg/kg, po qd for 5 days administered 48 hrs after viral infection (reference value: 100%); type: functional; set-up: scale not given: the % may be the effect or the level left; in short: as §1
Human betaherpesvirus 5 [19] = test: Antiviral activity against HCMV Toledo infected in human thymus/liver tissue xenografted in SCID mouse assessed as mean log10 genome equivalents/animal at 6.25 mg/kg, po qd for 14 days by RT-PCR analysis (reference value: 3.50 +/- 0.878); type: functional, strain Toledo
Human betaherpesvirus 5 [20] = test: Antiviral activity against HCMV Toledo infected in human thymus/liver tissue xenografted in SCID mouse assessed as decrease in viral infection at 6.25 mg/kg, po qd for 21 days by RT-PCR analysis (reference value: 92%); type: functional, strain Toledo; set-up: scale not given: the % may be the effect or the level left
Murid betaherpesvirus 1 [21] = test: Antiviral activity against MCMV infected in BALB/c mouse assessed as decrease in virus-induced mortality at 16.7 mg/kg, po qd for 5 days administered 24 hrs after viral infection (reference value: 67%); type: functional; set-up: scale not given: the % may be the effect or the level left; in short: as §1
Mus musculus [22] = test: Toxicity in BALB/c mouse assessed as ruffled coat appearance at 5.6 mg/kg, po qd for 5 days relative to control; type: organism-based; set-up: dose 5.6 mg/kg, route oral; details: in vivo, 120 h; in short: as §2
Human betaherpesvirus 5 [23] = test: Antiviral activity against HCMV Toledo infected in human thymus/liver tissue xenografted in SCID mouse assessed as mean log10 genome equivalents/animal at 12.5 mg/kg, po qd for 28 days by RT-PCR analysis (reference value: 3.73 +/- 0.784); type: functional, strain Toledo
Mus musculus [24] = test: Toxicity in BALB/c mouse assessed as body weight loss at 5.6 mg/kg, po qd for 5 days relative to control; type: organism-based; set-up: dose 5.6 mg/kg, route oral; details: in vivo, 120 h; in short: as §2
Human alphaherpesvirus 2 = test: Antiviral activity against HSV2 infected in HFF assessed as reduction in virus induced cytopathic effect; type: functional, organism-based

## Nc1ncc2ncn(/C=C3/CC3(CO)CO)c2n1
Human betaherpesvirus 5 [1]
  EC50: > 100 µM
Murid betaherpesvirus 1 [2]
  Activity: 7%
Human betaherpesvirus 5 [3]
  Activity: 3.14
Mus musculus [4]
  Activity: Non-toxic
Human alphaherpesvirus 3
  EC50: > 300 µM
Human betaherpesvirus 5 [5]
  Activity: 2.81
Mus musculus [6]
  Activity: Non-toxic
Human betaherpesvirus 5 [7]
  Activity: 3.32
Vaccinia virus
  Activity: inactive
Human betaherpesvirus 5 [8]
  Activity: 100%
Murid betaherpesvirus 1 [9]
  Activity: 7%
Human betaherpesvirus 5 [10]
  Activity: 2.94
Murid betaherpesvirus 1 [11]
  Activity: 47%
Murid betaherpesvirus 1 [12]
  Activity: 67%
Human betaherpesvirus 5 [13]
  Activity: 82%
Human betaherpesvirus 5 [14]
  Activity: 3.03
Mus musculus [15]
  Activity: Non-toxic
Human betaherpesvirus 5 [16]
  Activity: 83%
Human betaherpesvirus 5 [17]
  Activity: 92%
Human gammaherpesvirus 4
  EC50: 27 µM
Murid betaherpesvirus 1 [18]
  Activity: 0%
Human betaherpesvirus 5 [19]
  Activity: 3.9
Human betaherpesvirus 5 [20]
  Activity: 92%
Murid betaherpesvirus 1 [21]
  Activity: 0%
Mus musculus [22]
  Activity: Non-toxic
Human betaherpesvirus 5 [23]
  Activity: 2.76
Mus musculus [24]
  Activity: Non-toxic
Human alphaherpesvirus 2
  EC50: > 300 µM
